Screening data: PubChem BioAssay, The Scripps Research Institute Molecular Screening Center
A selection: hits, their analogues and other compounds. The true share with any hit is near 2.2%.
SIAE inh = inhibitors of human sialic acid acetylesterase SIAE. Q9HAT2. SIAE FP-Rh probe binding, fluorescence polarization. inhibition, % at 9.66 µM. hit rate 0.69% among 370,000;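 active means inhibition above a cutoff: mean of compounds within the control limits plus 3 SD of those, cut at about 17% in these data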
Target sequence (Q9HAT2 whole entry, looked up): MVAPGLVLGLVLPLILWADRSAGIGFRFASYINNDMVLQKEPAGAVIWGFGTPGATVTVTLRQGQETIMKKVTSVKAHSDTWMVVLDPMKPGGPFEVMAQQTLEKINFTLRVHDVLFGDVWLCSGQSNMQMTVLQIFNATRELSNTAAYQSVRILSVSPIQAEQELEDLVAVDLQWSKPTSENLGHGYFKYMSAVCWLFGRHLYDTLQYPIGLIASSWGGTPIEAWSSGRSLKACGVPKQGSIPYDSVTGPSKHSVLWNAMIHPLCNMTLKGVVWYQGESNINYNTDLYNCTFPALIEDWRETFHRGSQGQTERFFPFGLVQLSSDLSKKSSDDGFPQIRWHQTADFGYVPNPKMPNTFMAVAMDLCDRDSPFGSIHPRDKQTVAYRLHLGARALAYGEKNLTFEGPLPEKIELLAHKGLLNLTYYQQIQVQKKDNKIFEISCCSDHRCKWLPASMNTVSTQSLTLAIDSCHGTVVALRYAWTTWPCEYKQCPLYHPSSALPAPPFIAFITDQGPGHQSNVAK
HTRA1 inh = inhibitors of human serine peptidase HTRA1; Q92743; recombinant HTRA1, FP-rhodamine activity-based probe, fluorescence polarization; inhibition, % at 5.96 µM; hit rate 0.5% among 340,000; AID 504803; in the data active means inhibition above about 36%
TCR CD3 inh = inhibitors of human TCR-CD3 interaction | inhibition, % at 9.4 µM | TAMRA-labeled TCR probe fluorescence, biochemical | AID 651800 | hit rate 0.37% among 360,000;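 further: recombinant mutant TCR 2C K166C tagged with TAMRA read by polarization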
LEDGF integ inh = blocks HIV-1 LEDGF/p75-dependent DNA integration. TR-FRET IN-LEDGF/p75 DNA integration, Eu/Cy5. inhibition, % at 3.7 µM. AID 743269. hit rate 0.64% among 370,000;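 active means inhibition above the screen-wide mean plus 3 SD, cut at about 13% in these data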;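 further: signal is the Cy5 over europium emission ratio at 671 and 618 nm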
TDP2 inh = TDP2 (human) inhibition, absorbance primary screen | O95551 | recombinant TDP2, T5PNP hydrolysis, p-nitrophenol absorbance 415 nm | inhibition, % at 12.8 µM | hit rate 0.34% among 370,000 | AID 720702;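 active means inhibition above the mean of all tested compounds plus 3 SD, set per campaign, cut at about 25% in these data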
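Evaluation: % inhibition relative to enzyme-containing and enzyme-free wells. Material: recombinant human TDP2. Benchmarks: enzyme-free and DMSO wells. Timing: enzyme reaction with compound for 2 h at 37 °C. Compound dosing: 12.8 µM only. Measured by: p-Nitrophenol epi absorbance. Reagent: T5PNP substrate at 5 mM, a TopII-DNA adduct mimic. Replication: single well per compound.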
ABHD4 inh = inhibits mouse alpha/beta hydrolase domain 4; hit rate 0.54% among 370,000; Q8VD66; inhibition, % at 8.92 µM; purified mABHD4, FP-Rh probe fluorescence polarization;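 active means inhibition exceeding the mean over every tested compound plus 3 SD, cut at about 30% in these data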
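system = mouse ABHD4 enzyme, wild type | medium = HEPES pH 7.0, NaCl, Pluronic buffer | also added = FP-Rh probe | incubation = Enzyme–compound pre-incubation 45 min, then probe 60 min, both 25 °C | technique = fluorescence polarization, excitation 525 nm, emission 598 nm, BODIPY TMR filters | controls = S159A mutant high control, sample median low control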
HTRA1 inh conf = HTRA1 (human) inhibition, confirmation | shares compounds with HTRA1 inh | recombinant HTRA1, FP-rhodamine activity-based probe, fluorescence polarization | inhibition, % at 5.96 µM | hit rate 66% among 1,600;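 active means mean inhibition over three repeats above a set limit taken from the earlier primary screen, cut at about 37% in these data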;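 further: inhibitors block probe binding so polarization drops and inhibition rises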
BSA probe FL = counter-screen for TCR-CD3 interaction inhibitors: BSA probe; AID 652035; TAMRA-labeled BSA probe fluorescence counterscreen; inhibition, % at 9.4 µM; hit rate 10% among 1,200; shares compounds with TCR CD3 inh; in the data active means inhibition above about 23%
TCR-CD3 conf = confirmation of human TCR-CD3 interaction inhibitors. hit rate 48% among 1,200. shares compounds with TCR CD3 inh. TAMRA-labeled TCR probe fluorescence binding assay. inhibition, % at 9.4 µM
mABHD4 conf = ABHD4 (mouse) inhibition, FP confirmation. shares compounds with ABHD4 inh. purified mABHD4, FP-Rh probe fluorescence polarization. inhibition, % at 8.92 µM. hit rate 55% among 1,800;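 active means mean inhibition across replicates above the hit cutoff set in the primary screen, cut at about 30% in these data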
Large screens that a line does not name were inactive (follow-up assays come after a bar, where shown). Unless noted, no stated cut-off is given here; in the data, active means inhibition above about 19%; inactive means the rest.

Nc1ccc(N(c2ccccc2)c2ccc(N)cc2)cc1	HTRA1 inh 65, ABHD4 inh 39 | HTRA1 inh conf 54 | mABHD4 conf 48
N#C/C(=C\c1ccc(O)c(O)c1)C(=O)NCCc1ccccc1	HTRA1 inh 71, ABHD4 inh 51 | HTRA1 inh conf 93 | mABHD4 conf 33
CN=c1scc(C)n1/N=C/c1cc(Br)c(O)c(OC)c1	none
CCOc1ccccc1N1C(=O)CC(Nc2ccc(N3CCOCC3)cc2)C1=O (configuration not stated)	HTRA1 inh 44, ABHD4 inh 46 | HTRA1 inh conf inactive | mABHD4 conf inactive
COc1cccc(/C=N/NC(=O)c2c(C)nc3ccc(Cl)cn23)c1O	HTRA1 inh 62, ABHD4 inh 35 | HTRA1 inh conf 65 | mABHD4 conf 55
CCCCCCCCCCCCCCCC[n+]1ccc(C(N)=O)cc1	HTRA1 inh 73, ABHD4 inh 41 | HTRA1 inh conf 76 | mABHD4 conf 88
NC(=S)N/N=C/c1c(O)c(Br)cc2oc3c(c12)CCCC3	HTRA1 inh 53, TCR CD3 inh 43 | HTRA1 inh conf 48 | BSA probe FL inactive | TCR-CD3 conf 28
N#CCC[C@@H]1CC[C@]2(CCCN(Cc3ccc(Cl)cc3)C2)O1	none (no result: HTRA1 inh, TCR CD3 inh)
Cc1noc(C)c1NC(=O)Nc1cccc2c1O[C@@H](CN(C)C(=O)Nc1ccc3c(c1)OCO3)[C@@H](C)CN([C@H](C)CO)C2=O	none
Oc1ccc(-c2csc(-c3ccccc3)n2)cc1O	HTRA1 inh 59, ABHD4 inh 31 | HTRA1 inh conf 48 | mABHD4 conf 31
CC(C)(C)n1nnnc1C(CCc1ccccc1)N1CCN(C/C=C/c2ccccc2)CC1 (configuration not stated)	none (no result: HTRA1 inh)
Cc1cccc(-c2cccc3c4c([nH]c23)[C@@H]2C[C@H](N(C)C(=S)NCCc3ccccc3)[C@H]([C@H](C)O)CN2CC4)c1	none (no result: HTRA1 inh, TCR CD3 inh)
O=C(NCC(c1ccco1)N1CCc2ccccc21)c1ccc([N+](=O)[O-])cc1 (configuration not stated)	none
CC(=O)c1csc(-c2cccc(-c3nc4ccc(Cl)cn4c3NC3CCCCC3)c2)c1	none
Nc1cc2c(cc1O)CCCC2	HTRA1 inh 44, ABHD4 inh 30 | HTRA1 inh conf inactive | mABHD4 conf inactive
C[C@H](CO)N1C[C@H](C)[C@@H](CN(C)C(=O)Cc2ccccc2)OCc2cn(nn2)CCCC1=O	none (no result: HTRA1 inh)
CCOC(=O)c1ccc2c(c1)C1C=CCC1C(C(=O)OCC)N2 (configuration not stated)	HTRA1 inh 44, ABHD4 inh 35 | HTRA1 inh conf 54 | mABHD4 conf 45
Nc1cccc2c(O)cccc12	HTRA1 inh 40, ABHD4 inh 42 | HTRA1 inh conf inactive | mABHD4 conf 51
O=C(COC(=O)c1n[nH]c(=O)c2ccccc12)Nc1cccc(S(=O)(=O)N2CCOCC2)c1	none
COc1cc(/C=C2\CC/C(=C\c3cc(OC)c(O)c(OC)c3)C2=O)cc(OC)c1O	HTRA1 inh 46, TCR CD3 inh 38, LEDGF integ inh 34 | HTRA1 inh conf 55 | BSA probe FL inactive | TCR-CD3 conf 41
O=C1/C(=C/c2ccco2)CCc2ccccc21	none
COC(=O)[C@@]12CCCCC3=C1N(CCC3)C(=O)[C@H]2CC(=O)NCc1ccccc1	none (no result: HTRA1 inh, TCR CD3 inh)
CC1(C)CC(=O)C(C=Nc2ccc(C(=O)c3ccccc3)cc2N=CC2=C(O)CC(C)(C)CC2=O)=C(O)C1	HTRA1 inh 41, ABHD4 inh 30 | HTRA1 inh conf inactive | mABHD4 conf inactive
C=CCCC1CN(Cc2ccc(OC)cc2)S(=O)(=O)c2c(cccc2Sc2ccc(OC)c(OC)c2)O1 (configuration not stated)	none (no result: HTRA1 inh)
CC(C)(C)c1ccc(O)c(N=Cc2cc3c(cc2[N+](=O)[O-])OCO3)c1	HTRA1 inh 39, ABHD4 inh 49 | HTRA1 inh conf inactive | mABHD4 conf 40
CCCCCCCCCCCCCCCC[n+]1cccc2ccccc21	HTRA1 inh 64, ABHD4 inh 37 | HTRA1 inh conf 71 | mABHD4 conf 54
CC(C)N=c1cc2n(-c3ccc(Cl)cc3)c3ccccc3nc-2cc1Nc1ccc(Cl)cc1	HTRA1 inh 70, ABHD4 inh 61 | HTRA1 inh conf 51 | mABHD4 conf 78
C=CCCC1CN(Cc2ccc(OC)cc2)S(=O)(=O)c2c(Oc3ccc(OC)cc3)cccc2O1 (configuration not stated)	none (no result: HTRA1 inh)
CCCCCCCCCCCCCCCC[n+]1ccccc1	HTRA1 inh 70, ABHD4 inh 54 | HTRA1 inh conf 77 | mABHD4 conf 50
CCCOC(c1ccccc1)(c1ccccc1)C(Oc1nc(C)cc(C)n1)C(=O)O (configuration not stated)	none
Cc1[nH]n(-c2ccccc2)c(=O)c1N=Nc1ccccc1O	HTRA1 inh 43, TCR CD3 inh 28 | HTRA1 inh conf inactive | BSA probe FL inactive | TCR-CD3 conf 20
COCCN(CC(=O)Nc1cccc(C)c1C)C(=O)Cn1cnc2ccccc2c1=O	none
Nc1ccc(C(=O)O)c(O)c1	none
CC1CN(C)C(C)C/C1=N\Oc1ccc([N+](=O)[O-])cc1 (configuration not stated)	none
O=C(NCc1ccc(F)c(F)c1)C1CCC(CNS(=O)(=O)c2cccc3cccnc23)CC1 (configuration not stated)	none (no result: HTRA1 inh, TCR CD3 inh)
CCCCCCCCCCCCCCCC[n+]1cccc(C(=O)N(CC)CC)c1	HTRA1 inh 58, ABHD4 inh 43 | HTRA1 inh conf 65 | mABHD4 conf 48
O=[N+]([O-])c1cc(/C=N\Nc2nc(-c3ccccc3)cs2)ccc1O	HTRA1 inh 47, ABHD4 inh 42 | HTRA1 inh conf 50 | mABHD4 conf 61
CCOc1ccc(CCNC(=O)C(O)c2ccccc2)cc1 (configuration not stated)	none
N#C/C(=C\c1ccc(O)c(O)c1)C(=O)N1CCc2ccccc21	HTRA1 inh 71, ABHD4 inh 55 | HTRA1 inh conf 86 | mABHD4 conf inactive
CC1=CC(C)(C)Nc2ccc(Cc3ccc4c(c3)C(C)=CC(C)(C)N4)cc21	HTRA1 inh 51, ABHD4 inh 31 | HTRA1 inh conf 37 | mABHD4 conf 33
CC(=O)Oc1cc(C(=O)OCC(=O)N2CCc3ccccc3C2)cc(OC(C)=O)c1OC(C)=O	HTRA1 inh 59, TCR CD3 inh 45 | HTRA1 inh conf 83 | BSA probe FL inactive | TCR-CD3 conf inactive
